Values after ≈ are worked out from the molar mass of the structure shown.
Key:
Type in all cases: functional
Candida albicans [1] = assay: Antifungal activity against Candida albicans SC5314 assessed as reduction in fungal growth incubated for 24 hrs by serial dilution method; details: SC5314, 24 h
Outline: (§1)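 MIC by CLSI broth microdilution in RPMI 1640 buffered to pH 7.0 with MOPS. Compounds dissolved in DMSO and serially diluted to final 0.03–16 or 0.125–64 µg/mL. Inoculum 1–5 × 10^3 CFU/mL. Incubation 35 °C, 24 h. Drug-free growth and fungus-free blank controls. MIC is the lowest concentration preventing visible growth.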

Candida albicans [2] = assay: Antifungal activity against Candida albicans GIM 2.194 assessed as reduction in fungal growth incubated for 24 hrs by serial dilution method; details: GIM 2.194, 24 h; outline: as §1
Candida tropicalis = assay: Antifungal activity against Candida tropicalis GIM 2.183 assessed as reduction in fungal growth incubated for 24 hrs by serial dilution method; details: GIM 2.183, 24 h; outline: as §1
Nakaseomyces glabratus = assay: Antifungal activity against Candida glabrata assessed as reduction in fungal growth incubated for 24 hrs by serial dilution method; outline: as §1
Candida parapsilosis = assay: Antifungal activity against Candida parapsilosis GIM 2.190 assessed as reduction in fungal growth incubated for 24 hrs by serial dilution method; details: Lodderomyces parapsilosis, GIM 2.190, 24 h; outline: as §1
Candida albicans [3] = assay: Antifungal activity against fluconazole-resistant Candida albicans CaR assessed as reduction in fungal growth incubated for 24 hrs by serial dilution method
Outline: (§2)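 Fluconazole-resistant C. albicans clinical isolates (17# and CaR from AIDS patients; 632, 901, 904 from clinic) tested by CLSI broth dilution MIC in RPMI 1640 buffered to pH 7.0 with MOPS. Compounds dissolved in DMSO, serially diluted to final 0.03–16 or 0.125–64 μg/mL; inoculum 1–5 × 10^3 CFU/mL; 35 °C, 24 h. MIC = lowest concentration inhibiting visible growth; fluconazole and itraconazole as controls.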

Candida albicans [4] = assay: Antifungal activity against fluconazole-resistant Candida albicans 17 assessed as reduction in fungal growth incubated for 24 hrs by serial dilution method; details: Candida albicans, 17, 24 h; outline: as §2
Candida albicans [5] = assay: Antifungal activity against fluconazole-resistant Candida albicans 632 assessed as reduction in fungal growth incubated for 24 hrs by serial dilution method; details: Candida albicans, 632, 24 h; outline: as §2
Candida albicans [6] = assay: Antifungal activity against fluconazole-resistant Candida albicans 901 assessed as reduction in fungal growth incubated for 24 hrs by serial dilution method; details: Candida albicans, 901, 24 h; outline: as §2
Candida albicans [7] = assay: Antifungal activity against fluconazole-resistant Candida albicans 904 assessed as reduction in fungal growth incubated for 24 hrs by serial dilution method; details: Candida albicans, 904, 24 h; outline: as §2

SMILES	MIC (Candida albicans [1]) [µg/mL]	MIC (Candida albicans [2]) [µg/mL]	MIC (Candida tropicalis) [µg/mL]	MIC (Nakaseomyces glabratus) [µg/mL]	MIC (Candida parapsilosis) [µg/mL]	MIC (Candida albicans [3]) [µg/mL]	MIC (Candida albicans [4]) [µg/mL]	MIC (Candida albicans [5]) [µg/mL]	MIC (Candida albicans [6]) [µg/mL]	MIC (Candida albicans [7]) [µg/mL]
O=C(NC(Cn1ccnc1)C(=O)c1ccccc1)c1ccc(-c2cccc(F)c2)cc1 (stereo not drawn)	0.25 (≈ 0.605 µM)	0.5 (≈ 1.21 µM)	0.125 (≈ 0.302 µM)	> 64	1 (≈ 2.42 µM)					
O=C(NC(Cn1ccnc1)C(=O)c1ccc(Cl)cc1)c1ccc(-c2ccccc2)c(F)c1 (stereo not drawn)	0.06 (≈ 0.134 µM)	0.5 (≈ 1.12 µM)	0.06 (≈ 0.134 µM)	0.5 (≈ 1.12 µM)	1 (≈ 2.23 µM)	> 64	> 64	> 64	> 64	> 64
Cc1ccc(-c2ccc(C(=O)NC(Cn3ccnc3)C(=O)c3ccccc3)cc2)cc1 (stereo not drawn)	2 (≈ 4.88 µM)	> 16	> 16	> 64	> 64					
O=C(NC(Cn1ccnc1)C(=O)c1ccccc1)c1ccc(-c2ccc(Cl)cc2)cc1 (stereo not drawn)	0.5 (≈ 1.16 µM)	> 16	> 16	> 64	> 64					
Cc1cccc(-c2ccc(C(=O)NC(Cn3ccnc3)C(=O)c3ccccc3)cc2)c1 (stereo not drawn)	> 16	> 16	> 16	> 64	> 64					
Cc1ccc(C(=O)C(Cn2ccnc2)NC(=O)c2ccc(-c3ccccc3)cc2)cc1 (stereo not drawn)	0.06 (≈ 0.147 µM)	0.125 (≈ 0.305 µM)	0.03 (≈ 0.0733 µM)	0.25 (≈ 0.611 µM)	0.5 (≈ 1.22 µM)	> 64	> 64	> 64	16 (≈ 39.1 µM)	32 (≈ 78.1 µM)
O=C(NC(Cn1ccnc1)C(=O)c1ccccc1)c1ccc(-c2ccccc2F)cc1 (stereo not drawn)	0.5 (≈ 1.21 µM)	1 (≈ 2.42 µM)	0.25 (≈ 0.605 µM)	1 (≈ 2.42 µM)	2 (≈ 4.84 µM)					
O=C(NC(Cn1ccnc1)C(=O)c1ccccc1)c1ccc(-c2ccccc2)cc1F (stereo not drawn)	0.125 (≈ 0.302 µM)	0.25 (≈ 0.605 µM)	0.06 (≈ 0.145 µM)	0.5 (≈ 1.21 µM)	0.125 (≈ 0.302 µM)	4 (≈ 9.67 µM)	2 (≈ 4.84 µM)	32 (≈ 77.4 µM)	> 64	8 (≈ 19.3 µM)
O=C(NC(Cn1ccnc1)C(=O)c1ccc(Cl)cc1)c1ccc(-c2ccccc2)cc1 (stereo not drawn)	0.06 (≈ 0.14 µM)	0.125 (≈ 0.291 µM)	0.06 (≈ 0.14 µM)	0.5 (≈ 1.16 µM)	0.25 (≈ 0.582 µM)	> 64	> 64	4 (≈ 9.3 µM)	2 (≈ 4.65 µM)	2 (≈ 4.65 µM)
O=C(NC(Cn1ccnc1)C(=O)c1ccc(Cl)cc1)c1ccc(-c2ccccc2)cc1F (stereo not drawn)	0.06 (≈ 0.134 µM)	0.5 (≈ 1.12 µM)	0.06 (≈ 0.134 µM)	0.25 (≈ 0.558 µM)	0.125 (≈ 0.279 µM)	> 64	> 64	> 64	> 64	32 (≈ 71.4 µM)
O=C(NC(Cn1ccnc1)C(=O)c1ccccc1F)c1ccc(-c2ccccc2)c(F)c1 (stereo not drawn)	0.5 (≈ 1.16 µM)	0.5 (≈ 1.16 µM)	4 (≈ 9.27 µM)	> 64	2 (≈ 4.64 µM)	> 64	> 64	1 (≈ 2.32 µM)	0.25 (≈ 0.579 µM)	0.25 (≈ 0.579 µM)
O=C(NC(Cn1ccnc1)C(=O)c1ccccc1)c1ccc(-c2ccccc2)cc1Cl (stereo not drawn)	8 (≈ 18.6 µM)	> 16	> 16	> 64	> 64					
Cc1cc(C(=O)NC(Cn2ccnc2)C(=O)c2ccccc2)ccc1-c1ccccc1 (stereo not drawn)	> 16	> 16	> 16	> 64	> 64					
O=C(NC(Cn1cncn1)C(=O)c1ccccc1)c1ccc(-c2ccccc2)cc1 (stereo not drawn)	0.25 (≈ 0.631 µM)	2 (≈ 5.04 µM)	1 (≈ 2.52 µM)							
O=C(NC(Cn1ccnc1)C(=O)c1cccc(F)c1)c1ccc(-c2ccccc2)cc1F (stereo not drawn)	0.125 (≈ 0.29 µM)	0.5 (≈ 1.16 µM)	0.5 (≈ 1.16 µM)	2 (≈ 4.64 µM)	0.5 (≈ 1.16 µM)	2 (≈ 4.64 µM)	4 (≈ 9.27 µM)	> 64	2 (≈ 4.64 µM)	32 (≈ 74.2 µM)
O=C(NC(Cn1ccnc1)C(=O)c1cccc(Cl)c1)c1ccc(-c2ccccc2)cc1F (stereo not drawn)	0.06 (≈ 0.134 µM)	0.125 (≈ 0.279 µM)	0.03 (≈ 0.067 µM)	0.25 (≈ 0.558 µM)	0.125 (≈ 0.279 µM)	> 64	> 64	> 64	> 64	> 64
O=C(NC(Cn1ccnc1)C(=O)c1ccccc1F)c1ccc(-c2ccccc2)cc1F (stereo not drawn)	0.5 (≈ 1.16 µM)	1 (≈ 2.32 µM)	1 (≈ 2.32 µM)	> 64	1 (≈ 2.32 µM)	4 (≈ 9.27 µM)	8 (≈ 18.5 µM)	8 (≈ 18.5 µM)	> 64	2 (≈ 4.64 µM)
CCC(C)n1ncn(-c2ccc(N3CCN(c4ccc(OCC5COC(Cn6cncn6)(c6ccc(Cl)cc6Cl)O5)cc4)CC3)cc2)c1=O (stereo not drawn) [ITRACONAZOLE]	0.03 (≈ 0.0425 µM)	0.03 (≈ 0.0425 µM)	0.03 (≈ 0.0425 µM)	0.125 (≈ 0.177 µM)	0.125 (≈ 0.177 µM)	0.25 (≈ 0.354 µM)	0.25 (≈ 0.354 µM)	> 64	> 64	> 64
O=C(NC(Cn1ccnc1)C(=O)c1cccc(F)c1)c1ccc(-c2ccccc2)cc1 (stereo not drawn)	0.06 (≈ 0.145 µM)	0.125 (≈ 0.302 µM)	0.25 (≈ 0.605 µM)	1 (≈ 2.42 µM)	0.5 (≈ 1.21 µM)	> 64	> 64	1 (≈ 2.42 µM)	0.25 (≈ 0.605 µM)	0.5 (≈ 1.21 µM)
O=C(NC(Cn1ccnc1)C(=O)c1ccccc1)c1ccc(-c2ccccc2Cl)cc1 (stereo not drawn)	2 (≈ 4.65 µM)	> 16	> 16	4 (≈ 9.3 µM)	> 64					
Cc1cc(-c2ccccc2)ccc1C(=O)NC(Cn1ccnc1)C(=O)c1ccccc1 (stereo not drawn)	> 16	> 16	> 16	> 64	> 64					
O=C(NC(Cn1ccnc1)C(=O)c1ccc(F)cc1)c1ccc(-c2ccccc2)cc1 (stereo not drawn)	0.06 (≈ 0.145 µM)	0.25 (≈ 0.605 µM)	0.25 (≈ 0.605 µM)	0.5 (≈ 1.21 µM)	0.25 (≈ 0.605 µM)	> 64	> 64	2 (≈ 4.84 µM)	1 (≈ 2.42 µM)	2 (≈ 4.84 µM)
O=C(NC(Cn1ccnc1)C(=O)c1ccccc1)c1ccc(-c2ccc(F)cc2)cc1 (stereo not drawn)	4 (≈ 9.67 µM)	> 16	8 (≈ 19.3 µM)	> 64	> 64					
O=C(NC(Cn1ccnc1)C(=O)c1cccc(F)c1)c1ccc(-c2ccccc2)c(F)c1 (stereo not drawn)	0.125 (≈ 0.29 µM)	0.25 (≈ 0.579 µM)	1 (≈ 2.32 µM)	2 (≈ 4.64 µM)	1 (≈ 2.32 µM)	> 64	> 64	1 (≈ 2.32 µM)	0.25 (≈ 0.579 µM)	0.5 (≈ 1.16 µM)
Cc1ccccc1-c1ccc(C(=O)NC(Cn2ccnc2)C(=O)c2ccccc2)cc1 (stereo not drawn)	> 16	> 16	> 16	> 64	> 64					
O=C(NC(Cn1ccnc1)C(=O)c1ccc(F)cc1)c1ccc(-c2ccccc2)c(F)c1 (stereo not drawn)	0.06 (≈ 0.139 µM)	0.25 (≈ 0.579 µM)	0.25 (≈ 0.579 µM)	0.5 (≈ 1.16 µM)	0.25 (≈ 0.579 µM)	> 64	> 64	4 (≈ 9.27 µM)	> 64	4 (≈ 9.27 µM)
O=C(NC(Cn1ccnc1)C(=O)c1cccc(Cl)c1)c1ccc(-c2ccccc2)c(F)c1 (stereo not drawn)	0.06 (≈ 0.134 µM)	0.125 (≈ 0.279 µM)	0.125 (≈ 0.279 µM)	0.25 (≈ 0.558 µM)	0.5 (≈ 1.12 µM)	> 64	> 64	4 (≈ 8.93 µM)	4 (≈ 8.93 µM)	4 (≈ 8.93 µM)
O=C(NC(Cn1ccnc1)C(=O)c1ccccc1)c1ccc(-c2ccccc2)c(F)c1 (stereo not drawn)	0.06 (≈ 0.145 µM)	0.125 (≈ 0.302 µM)	0.06 (≈ 0.145 µM)	0.25 (≈ 0.605 µM)	0.125 (≈ 0.302 µM)	> 64	> 64	2 (≈ 4.84 µM)	0.25 (≈ 0.605 µM)	2 (≈ 4.84 µM)
O=C(NC(Cn1ccnc1)C(=O)c1ccccc1)c1ccc(-c2ccccc2)cc1 (stereo not drawn)	0.06 (≈ 0.152 µM)	0.125 (≈ 0.316 µM)	0.06 (≈ 0.152 µM)	0.25 (≈ 0.632 µM)	0.125 (≈ 0.316 µM)	> 64	> 64	2 (≈ 5.06 µM)	0.5 (≈ 1.26 µM)	1 (≈ 2.53 µM)
O=C(NC(Cn1ccnc1)C(=O)c1ccccc1)c1ccc(-c2ccccc2)c(Cl)c1 (stereo not drawn)	> 16	> 16	> 16	> 64	> 64					

— ChEMBL document CHEMBL4406852, “Combating fluconazole-resistant fungi with novel β-azole-phenylacetone derivatives” (Eur J Med Chem, 2019)
